Experimental data from different studies.
Each line is one published result; the experiments were not run side by side.
Read-out: cell growth or viability

COc1cccc2c1C(=O)c1c(O)c3c(c(O)c1C2=O)C[C@@](O)(C(=O)CO)C[C@@H]3O[C@H]1C[C@H](N)[C@H](O)[C@H](C)O1 — IC50 (RKO; 96 h): 0.00473 µM
C=C(NC(=O)C(=C)NC(=O)c1csc(C2=N[C@@H]3c4csc(n4)[C@H]4NC(=O)c5csc(n5)[C@H]([C@](C)(O)[C@@H](C)O)NC(=O)[C@H]5CSC(=N5)/C(=C/C)NC(=O)[C@H]([C@@H](C)O)NC(=O)c5csc(n5)[C@]3(CC2)NC(=O)[C@H](C)NC(=O)C(=C)NC(=O)[C@H](C)NC(=O)[C@H]([C@@H](C)CC)N[C@@H]2C=Cc3c([C@H](C)O)cc(nc3[C@H]2O)C(=O)O[C@@H]4C)n1)C(N)=O — EC50 (ES-2): 1.2 µM
CC(=O)ON=C1C=CC(=C(C#N)c2ccccc2)C=C1 — IC50 (HDF-1; MTT; 24 h): 27.4 µg/mL
Cc1nc(Nc2ncc(C(=O)Nc3c(C)cccc3Cl)s2)cc(N2CC[C@H](O)C2)n1 — inhibition (CCRF-CEM; ATP luminescence; 10 µM; 72 h): 14%
Nc1nc(S)nc(O)c1N=Cc1cn(-c2ccccc2)nc1-c1ccc(Cl)cc1 — CC50 (CCRF-CEM; 24 h): 15.1 µM
CN1CCC(NC2CCc3[nH]c4c(C(N)=O)ccc(-c5ccccc5Cl)c4c3C2)CC1 (stereo not drawn) — IC50 (RKO; 96 h): 0.00017 µM
COc1ccc(-c2nn(-c3ccccc3)cc2C=Nc2c(N)nc(S)nc2O)cc1 — CC50 (CCRF-CEM; 48 h): < 20 µM
C[C@H](Nc1ccc2c(c1)OCCn1cc(N3C(=O)OC[C@H]3C(F)F)nc1-2)C(N)=O — EC50 (HCC202; ATP luminescence; 5 days): 0.0154 µM
Nc1nc(S)nc(O)c1N=Cc1cn(-c2ccccc2)nc1-c1ccccc1 — CC50 (CCRF-CEM; 48 h): < 20 µM
O=C(N[C@@H](CSCc1nc2cc([N+](=O)[O-])ccc2[nH]1)C(=O)NO)c1ccccc1 — IC50 (HCC4006; MTT; 48 h): < 500 µM
Nc1nc(S)nc(O)c1N=Cc1cn(-c2ccccc2)nc1-c1ccc([N+](=O)[O-])cc1 — CC50 (CCRF-CEM; 48 h): > 40 µM
O=C(N[C@@H](CSCc1ccc([N+](=O)[O-])cc1)C(=O)NO)c1ccccc1 — IC50 (HCC4006; MTT; 48 h): 10.1 µM
